Assay results published in ChEMBL document CHEMBL1142436, “Design and synthesis of 4-substituted indolo[3,2-e][1,2,3]triazolo[1,5-a]pyrimidine derivatives with antitumor activity” (2008).

Tests used:
Assay type in all cases: functional
[1] = system: HCT-116; assay: Growth inhibition of human HCT116 cells after 48 hrs; settings: HCT-116, 48 h
Summary of the method: (§1)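 NCI ~60-line screen. Cells were grown in RPMI 1640 with 5% FBS and 2 mM L-glutamine and plated at 5000–40000 cells/well. After a 24 h preincubation, five drug concentrations from DMSO stocks were added for 48 h at 37 °C. Cells were TCA-fixed, stained with SRB and read at 515 nm. GI50 was taken from time-zero and control absorbances and reported as pGI50.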

[2] = system: MOLT-4; assay: Growth inhibition of human MOLT4 cells after 48 hrs; settings: MOLT-4, 48 h; summary of the method: as §1
[3] = system: HCT-15; assay: Growth inhibition of human HCT15 cells after 48 hrs; settings: HCT-15, 48 h; summary of the method: as §1
[4] = system: SNB-19; assay: Growth inhibition of human SNB19 cells after 48 hrs; settings: SNB-19, 48 h
Summary of the method: (§2)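 NCI 60-line screen: cells in RPMI 1640 with 5% FBS and 2 mM L-glutamine, plated at 5000–40000 cells/well, grown 24 h (37 °C, 5% CO₂), then exposed to five 10-fold or ½-log dilutions (DMSO stock) for 48 h. Fixed with TCA (final 10% for adherent cells, 16% for suspension cells), then SRB stained with absorbance at 515 nm. GI50 from percentage growth relative to time-zero and control wells.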

[5] = system: SF-295; assay: Growth inhibition of human SF295 cells after 48 hrs; settings: SF-295, 48 h; summary of the method: as §1
[6] = system: SN12C; assay: Growth inhibition of human SN12C cells after 48 hrs; summary of the method: as §2
[7] = system: UACC-257; assay: Growth inhibition of human UACC257 cells after 48 hrs; settings: UACC-257, 48 h; summary of the method: as §2
[8] = system: MCF7; assay: Growth inhibition of human MCF7 cells after 48 hrs; settings: MCF7, 48 h; summary of the method: as §1
[9] = Growth inhibition of human HS578T cells after 48 hrs; settings: Hs-578T; summary of the method: as §1
[10] = system: RPMI-8226; assay: Growth inhibition of human RPMI8226 cells after 48 hrs; settings: RPMI-8226, 48 h; summary of the method: as §1
[11] = system: HL-60; assay: Growth inhibition of human HL60 cells after 48 hrs; settings: HL-60, 48 h; summary of the method: as §1
[12] = system: A549; assay: Growth inhibition of human A549 cells after 48 hrs; settings: A549, 48 h; summary of the method: as §1
[13] = system: NCI-H322M; assay: Growth inhibition of human NCI-H322M cells after 48 hrs; summary of the method: as §1
[14] = system: DU-145; assay: Growth inhibition of human DU145 cells after 48 hrs; settings: DU-145, 48 h; summary of the method: as §1
[15] = system: SK-MEL-5; assay: Growth inhibition of human SK-MEL5 cells after 48 hrs; settings: SK-MEL-5, 48 h; summary of the method: as §1
[16] = system: NCI-H226; assay: Growth inhibition of human NCI-H226 cells after 48 hrs; settings: NCI-H226, 48 h; summary of the method: as §1
[17] = system: KM12; assay: Growth inhibition of human KM12 cells after 48 hrs; settings: KM12, 48 h; summary of the method: as §1
[18] = system: HCC 2998; assay: Growth inhibition of human HCC2998 cells after 48 hrs; settings: HCC 2998, 48 h; summary of the method: as §1
[19] = system: CAKI-1; assay: Growth inhibition of human CAKI1 cells after 48 hrs; settings: CAKI-1, 48 h; summary of the method: as §1
[20] = system: CCRF-CEM; assay: Growth inhibition of human CCRF-CEM cells after 48 hrs; summary of the method: as §1
[21] = system: OVCAR-8; assay: Growth inhibition of human OVCAR8 cells after 48 hrs; settings: OVCAR-8, 48 h; summary of the method: as §1
[22] = system: NCI-H522; assay: Growth inhibition of human NCI-H522 cells after 48 hrs; settings: NCI-H522, 48 h; summary of the method: as §1
[23] = system: A498; assay: Growth inhibition of human A498 cells after 48 hrs; settings: A498, 48 h; summary of the method: as §1
[24] = system: UACC-62; assay: Growth inhibition of human UACC62 cells after 48 hrs; settings: UACC-62, 48 h; summary of the method: as §2
[25] = system: OVCAR-3; assay: Growth inhibition of human OVCAR-3 cells after 48 hrs; settings: OVCAR-3, 48 h; summary of the method: as §1
[26] = system: NCI-H460; assay: Growth inhibition of human NCI-H460 cells after 48 hrs; settings: NCI-H460, 48 h; summary of the method: as §1
[27] = system: M14; assay: Growth inhibition of human M14 cells after 48 hrs; settings: M14, 48 h; summary of the method: as §1
[28] = system: OVCAR-5; assay: Growth inhibition of human OVCAR5 cells after 48 hrs; settings: OVCAR-5, 48 h; summary of the method: as §1
[29] = system: RXF 393; assay: Growth inhibition of human RXF393 cells after 48 hrs; settings: RXF 393, 48 h; summary of the method: as §1
[30] = system: U-251; assay: Growth inhibition of human U251 cells after 48 hrs; settings: U-251, 48 h; summary of the method: as §2
[31] = system: MDA-MB-231; assay: Growth inhibition of human MDA-MB-231 cells after 48 hrs; settings: MDA-MB-231, 48 h; summary of the method: as §1
[32] = system: ACHN; assay: Growth inhibition of human ACHN cells after 48 hrs; summary of the method: as §1
[33] = read-out: Log LC50 (the source's name) (converted)

For `Cn1c2ccccc2c2c(=O)n(CCCC(=O)NCC(=O)N(C(=O)NC3CCCCC3)C3CCCCC3)c3c(-c4ccccc4)nnn3c21`, the GI50 [1] was 14.1 µM, the LC50 [1] was > 100 µM and the TGI ([1]; read-out: pTGI (converted)) was 42.7 µM. For the same molecule, the GI50 [2] was 14.5 µM, the LC50 [2] was > 100 µM and the TGI ([2]; read-out: pTGI (converted)) was > 100 µM. The GI50 [3] was 10.7 µM, the LC50 [3] was > 100 µM and the TGI ([3]; read-out: pTGI) was > 100 µM. The LC50 [4] was > 100 µM, the TGI ([4]; read-out: pTGI (converted)) was > 100 µM and the GI50 [5] was > 100 µM. For the same molecule, the LC50 [5] was > 100 µM, the TGI ([5]; read-out: pTGI (converted)) was > 100 µM and the GI50 [6] was 19.5 µM. The LC50 [6] was > 100 µM, the TGI ([6]; read-out: pTGI (converted)) was 50.1 µM and the GI50 [7] was 66.1 µM. For the same molecule, the LC50 [7] was > 100 µM, the TGI ([7]; read-out: pTGI (converted)) was > 100 µM and the GI50 [8] was 3.63 µM. The LC50 [8] was > 100 µM, the TGI ([8]; read-out: pTGI (converted)) was > 100 µM and the GI50 [9] was 9.33 µM. The LC50 (50% lethal concentration) [9] was > 100 µM, the TGI ([9]; read-out: pTGI (converted)) was > 100 µM and the GI50 [10] was 4.27 µM. The LC50 [10] was 97.7 µM, the TGI ([10]; read-out: pTGI (converted)) was 21.4 µM and the GI50 [11] was 2.88 µM. For the same molecule, the LC50 [11] was > 100 µM, the TGI ([11]; read-out: pTGI (converted)) was 8.32 µM and the GI50 [12] was 38 µM. The CC50 [12, 33] was > 50.1 µM, the TGI ([12]; read-out: pTGI (converted)) was > 50.1 µM and the GI50 [13] was > 100 µM. The LC50 [13] was > 100 µM, the TGI ([13]; read-out: pTGI (converted)) was > 100 µM and the GI50 [14] was 18.6 µM. For the same molecule, the LC50 [14] was > 100 µM, the TGI ([14]; read-out: pTGI (converted)) was > 100 µM and the GI50 [15] was 6.03 µM. The LC50 [15] was > 100 µM, the TGI ([15]; read-out: pTGI (converted)) was 31.6 µM and the GI50 [16] was 39.8 µM. For the same molecule, the CC50 [16, 33] was > 100 µM, the TGI ([16]; read-out: pTGI) was > 100 µM and the GI50 [17] was 31.6 µM. For the same molecule, the LC50 [17] was > 100 µM, the TGI ([17]; read-out: pTGI (converted)) was > 100 µM and the GI50 [18] was 10.2 µM. The LC50 [18] was 70.8 µM, the TGI ([18]; read-out: pTGI (converted)) was 26.9 µM and the GI50 [19] was 32.4 µM. For the same molecule, the LC50 (concentration killing 50% of cells) [19] was > 100 µM, the TGI ([19]; read-out: pTGI (converted)) was 37.2 µM and the GI50 [20] was 8.32 µM. For the same molecule, the LC50 [20] was > 100 µM, the TGI ([20]; read-out: pTGI (converted)) was 57.5 µM and the LC50 [21] was > 100 µM. For the same molecule, the GI50 [22] was 15.8 µM, the LC50 [22] was > 100 µM and the TGI ([22]; read-out: pTGI (converted)) was 81.3 µM. The GI50 [23] was 30.9 µM, the CC50 [23, 33] was > 100 µM and the TGI ([23]; read-out: pTGI (converted)) was > 100 µM. For the same molecule, the GI50 [24] was 25.7 µM, the LC50 [24] was > 100 µM and the TGI ([24]; read-out: pTGI (converted)) was > 100 µM. For the same molecule, the GI50 [25] was 19.5 µM, the LC50 [25] was > 100 µM and the TGI ([25]; read-out: pTGI (converted)) was 95.5 µM. The GI50 [26] was 32.4 µM, the LC50 [26] was > 100 µM and the TGI ([26]; read-out: pTGI (converted)) was > 100 µM. The GI50 [27] was 30.9 µM, the LC50 [27] was > 100 µM and the TGI ([27]; read-out: pTGI (converted)) was > 100 µM. The GI50 [28] was 15.5 µM, the LC50 (concentration killing 50% of cells) [28] was 69.2 µM and the TGI ([28]; read-out: pTGI (converted)) was 32.4 µM. The GI50 [29] was 11 µM, the LC50 [29] was > 100 µM and the TGI ([29]; read-out: pTGI (converted)) was 37.2 µM. The GI50 [30] was 12.3 µM, the LC50 [30] was > 100 µM and the TGI ([30]; read-out: pTGI (converted)) was 38 µM. The GI50 [31] was 12.3 µM, the LC50 (concentration killing 50% of cells) [31] was > 100 µM and the TGI ([31]; read-out: pTGI (converted)) was 38 µM. For the same molecule, the GI50 [32] was 26.3 µM, the LC50 [32] was > 100 µM and the TGI ([32]; read-out: pTGI (converted)) was > 100 µM.
